Assay results from different studies.
Lines come from different studies, so protocols differ.

SMILES	target or system	test	system	conditions	endpoint	result
C[C@@H]1CN2c3c(cc4c(N5C(=O)OC[C@@H]5C)noc4c3F)CC3(C(=O)NC(=O)NC3=O)[C@H]2[C@H](C)O1	Klebsiella pneumoniae	microbial growth, broth dilution	ATCC10031		MIC	0.25 µg/mL
Oc1c(Cl)cc(Cl)cc1-c1[nH]c(Cl)c(Cl)c1Cl	Streptococcus pneumoniae	microbial growth	ATCC49619		MIC	0.13 µM
O=c1ccc2nc3ccc(OCc4ccc([N+](=O)[O-])o4)cc3oc-2c1	Klebsiella pneumoniae	microbial growth		24 h	MIC	> 32 µg/mL
COc1ccc(Nc2nn3c(-c4ccccc4)ccnc3c2C(=O)Nc2ccccc2)cc1	Caco-2	cell growth or viability, MTT		25 µg/mL, 48 h, serum-free	viability	56.6%
COc1ccc(-c2c(-c3ccc(C#N)c(F)c3)nc(N3CCC(N)CC3)n(C)c2=O)cc1F	TC-32	cell growth or viability, resazurin			IC50	36 µM
N.N.[Cl][Pt][Cl]	A2780	cell growth or viability, MTT			IC50	0.31 µM
Oc1c(Br)cc(Br)cc1-c1[nH]c(Br)c(Br)c1Br	Streptococcus pneumoniae	microbial growth	ATCC49619		MIC	0.04 µM
O=c1ccc2nc3ccc(O)cc3oc-2c1	Klebsiella pneumoniae	microbial growth		24 h	MIC	> 32 µg/mL
Cc1c2ccncc2c(C)c2c1[nH]c1ccccc12	Caco-2	cell growth or viability, SRB		72 h	GI50	4.91 µM
